The values that follow come from ChEMBL document CHEMBL4513216, “Probing the Open Global Health Chemical Diversity Library for Multistage-Active Starting Points for Next-Generation Antimalarials” (ACS Infect Dis, 2020).

Each structure is given as a SMILES string.

A short description of this series: Toxicity liver stage against HepG2, at 10uM. Type of series: cell-based. On the set-up: test concentration 10 uM, cell line HepG2-A16-CD81EGFP. The note with it: human, HepG2-A16-CD81EGFP cells; read-out: INHIBITION
Put shortly: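 Uninfected HepG2-A16-CD81EGFP cells, 3 × 10^3 per well, 1536-well, plated on prespotted compound at 10 μM final, parasite-free screening media added to match infected plates; puromycin 10 μM positive, DMSO 0.5% negative; run in parallel with 48 h PbLuc assay at 37 °C, 5% CO2; viability by CellTiter-Glo luminescence, normalized to controls.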

Take `Cn1nc(CNC(=O)c2ccc(OC(F)(F)F)cc2)c2c1CCOC2`: the cytotoxicity at 10 µM worked out at 7.03%.
As to `O=C1COc2cc(C(=O)N3CCCC(n4cccn4)C3)ccc2N1` (stereo not drawn), the cytotoxicity at 10 µM was -22.6%.
As to `CCCc1nc(C)cc(NC(C)Cc2cnccn2)n1` (stereo not drawn), the cytotoxicity at 10 µM is -0.166%.
For the compound `CC(=O)N1CCN(Cc2ccc(F)c(C(F)(F)F)c2)CC(O)C1` (stereo not drawn), the cytotoxicity at 10 µM was -6.87%.
With `O=C(C1CCOCC1)N1C[C@@H]2CC[C@H]1CN(C1Cc3ccccc3C1)C2`, the cytotoxicity at 10 µM was -0.317%.
Consider `O=C(NCCSC1CCCC1)c1cc(C2CC2)on1`, for which the cytotoxicity at 10 µM stood at 0.459%.
As to `CC(C)CN1CCC(C(=O)NCCNC(=O)c2ccoc2)CC1`, the cytotoxicity at 10 µM was found to be 0.335%.
As for `O=C(c1cc2c(s1)CCOC2)N1CCCC1Cn1cccn1` (stereo not drawn), the cytotoxicity at 10 µM was -2.06%.
The figure for `Cc1ccc(CN(C)C(=O)CN2CCCC2Cn2cccn2)o1` (stereo not drawn) is -10.4%; for `CCCSc1ncc(C2CC(=O)NCc3nc4ccccn4c32)cn1` (stereo not drawn) it is -6.53%.
As for `O=C(Cc1ccc2c(c1)OCC2)Nc1nc(C(F)(F)F)n[nH]1`, the cytotoxicity at 10 µM was determined as 2.98%.
As to `COc1ccc(C(=O)NCCN2CCC(c3cccs3)CC2)cc1OC`, the cytotoxicity at 10 µM is -0.493%.
The figure for `CC(C)c1nnc(CN2CCN(CC(O)c3ccccc3)CC2)o1` (stereo not drawn) is -7.03%; for `COCCO[C@H]1CCN(c2cc(OC)ncn2)[C@H]1Cc1cnn(C)c1` it is -133%; for `Nc1cc(-c2cc(C(=O)O)ccc2Cl)c2cc[nH]c2n1` it is 1.94%.
For `O=C1CCCN1CCN1CC=C(c2cnn(C3CCS(=O)(=O)C3)c2)CC1` (stereo not drawn), the cytotoxicity at 10 µM is -0.36%.
Turning to `Cc1csc(N2CCCN(Cc3noc(C)n3)CC2)n1`, the cytotoxicity at 10 µM was -4.26%.
As to `C=C(C)CNC1CCCN(Cc2noc(C3CC3)n2)C1` (stereo not drawn), the cytotoxicity at 10 µM is -4.56%.
The value for `CC(C)Oc1ccc(CNC(=O)C2CCS(=O)(=O)C2)cn1` (stereo not drawn) was 0.788%.
The figure for `O=C(c1cnccn1)N1CCc2onc(CN3CCOCC3)c2C1` is 9.47%; for `CNc1cc(-c2cc(OC)c(OC)c(OC)c2)ncn1` it is -11.8%; for `COc1ccc(Oc2ncccc2C(F)(F)F)cc1CN1CCCC1` it is 4.22%.
With `COc1cccc(CN2CCN(c3cccc(C(C)C)n3)CC2)c1F`, the cytotoxicity at 10 µM is 4.25%.
As for `Cc1nnc(NCc2cccc(OCC3CCCO3)c2)c(C#N)c1C` (stereo not drawn), the cytotoxicity at 10 µM is -33.8%.
Take `O=C(CCC1CCCO1)NCc1ccnc(-n2cccn2)c1` (stereo not drawn): the cytotoxicity at 10 µM was -14.6%.
The figure for `CSCCCN(CCN1CCOCC1)Cc1ccco1` is 8.05%; for `Cc1nc(CNCc2ccc(N3CCN(C)CC3)nc2)cs1` it is -5.33%.
Turning to `O=S(=O)(C1CC1)N1CCCn2nnc(Cn3cccc3)c2C1`, the cytotoxicity at 10 µM is 9.39%.
In the case of `O=C(c1ccccc1)N1C[C@H]2CC[C@@H](C1)N(C(=O)CN1CCOCC1)C2`, the cytotoxicity at 10 µM was 9.23%.
`O=C(NCc1ccco1)[C@@H]1CCO[C@@H]2CCN(c3ccncn3)C[C@H]21`: the cytotoxicity at 10 µM was 0.118%.
Consider `CN(CCc1cn[nH]c1)Cc1nc(Cc2cccc(F)c2)no1`, for which the cytotoxicity at 10 µM was -1.53%.
With `Cc1ccc(CN2CCc3ncnc(-c4cccnc4)c3CC2)o1`, the cytotoxicity at 10 µM came to 1.06%.
The value for `Cc1nn(C)c(N(C)C)c1CNCc1ccc(N(C)C)nc1` was -1.24%.
The figure for `Cc1nc(C(C)NC(=O)c2cn(CCC3CCCCC3)nn2)n[nH]1` (stereo not drawn) is 9.21%.
As to `c1cncc(CNc2cncc(C3CCCN3)n2)c1` (stereo not drawn), the cytotoxicity at 10 µM was determined as 9.93%.
The value for `COc1cccc2c1N(Cc1noc(C(C)(C)C)n1)CCC2` was 10.9%.
`Cc1cc(CC(C)Nc2ncnc3cccc(F)c23)[nH]n1` (stereo not drawn): the cytotoxicity at 10 µM was 26.4%.
As to `CCCc1noc(C(C)N2CCN(CCn3ccccc3=O)CC2)n1` (stereo not drawn), the cytotoxicity at 10 µM is 5.6%.
Consider `CS(=O)(=O)NC1CCN(C(=O)NCc2cc[nH]n2)CC1`, for which the cytotoxicity at 10 µM is -6.37%.
Consider `O=S(=O)(Nc1cnc(N2CCOCC2)nc1)c1cccc(F)c1`, for which the cytotoxicity at 10 µM is -19.2%.
Turning to `CN1C(=O)CCCC12CCCN(C(=O)c1ccc3c(c1)OCO3)C2` (stereo not drawn), the cytotoxicity at 10 µM is 0.758%.
The value for `COc1cccc(S(=O)(=O)Cc2noc(CC(C)C)n2)c1` was 12%.
On to `CCSc1ncc(CN2CCN(c3ncc(C)c(N)n3)CC2)cn1`, for which the cytotoxicity at 10 µM is -4.65%.
Take `Cc1ccc(NC(=O)N2CC(C(=O)NC(C)C)C3(CCOCC3)C2)cc1` (stereo not drawn): the cytotoxicity at 10 µM was -74.3%.
In the case of `COCCN1CCN(C(=O)C(c2cccc(F)c2)N(C)C)CC1` (stereo not drawn), the cytotoxicity at 10 µM worked out at 9.63%.
For the compound `COc1ccc(O[C@H]2COCCN(Cc3cccc4c3OCO4)C2)cc1`, the cytotoxicity at 10 µM turned out to be 0.375%.
Regarding `CN(C)Cc1nn(C)c2c1CCN(S(=O)(=O)c1cccs1)C2`, the cytotoxicity at 10 µM was determined as 4.52%.
Consider `C=C(C)CN(CC)S(=O)(=O)c1cccc(F)c1C#N`, for which the cytotoxicity at 10 µM is -6.03%.
On to `CC(=O)N1CCC2(CC1)CC(Oc1ccccc1)CO2` (stereo not drawn), for which the cytotoxicity at 10 µM was -8.77%.
The value for `Cc1ccsc1-c1nccn1CCN1CCCCC1CO` (stereo not drawn) was -8.11%; that for `Cn1ccnc1CN1CCCCC1c1nc(-c2ccccc2)no1` (stereo not drawn) was -47.5%; that for `CC(=O)N1CCCN(C(=O)c2ccc(Cn3ccccc3=O)o2)CC1` was -1.4%.
Consider `Cc1nc(CN2CCCC(N(C)c3cnc4ccccc4n3)C2)no1` (stereo not drawn), for which the cytotoxicity at 10 µM is -14.6%.
As to `CCCc1noc(C2CC(=O)N(CCN(C)C)C2)n1` (stereo not drawn), the cytotoxicity at 10 µM was determined as 5.48%.
Turning to `O=C(O)c1ccc(CN2CCC(c3ccnc4ccnn34)CC2)cc1`, the cytotoxicity at 10 µM is -29.9%.
Consider `CC(C)c1nnc2n1CCN(Cc1cc(Cl)c3c(c1)OCO3)C2`, for which the cytotoxicity at 10 µM is 0.0723%.
With `Cc1nc(C)n(C2CCCN(C(=O)c3ccc(OC(C)C)nc3)C2)n1` (stereo not drawn), the cytotoxicity at 10 µM was -5.92%.
The figure for `CC(Cn1cccn1)NC(=O)N1CCN(Cc2ccncc2)CC1` (stereo not drawn) is -20.8%; for `Cc1nc(CN2CCC(CNC(=O)CCC3CCCC3)CC2)oc1C` it is -1.29%.
The figure for `COCCNc1nc2c(c(NCc3ccncc3)n1)CCNCC2` is -2.18%; for `COc1cc(C2(C(=O)N3CCN(CC(C)(C)O)CC3)CC2)ccc1C` it is -0.0264%; for `Cn1nc2c(cc1=O)CN(Cc1nnc(-c3ccc(F)cc3)o1)CC2` it is -9.47%.
On to `O=C(c1ccnnc1)N1C[C@@H](OCC2CCCC2)[C@H]2OCCC[C@H]21`, for which the cytotoxicity at 10 µM is -11.8%.
Take `CSc1ncccc1C(=O)N1C[C@@H]2CC[C@H]1CN(CC(=O)N(C)C)C2`: the cytotoxicity at 10 µM came out at 2.9%.
The figure for `CCN(CC1CCOC1)C(=O)Nc1ccc(-n2cncn2)nc1` (stereo not drawn) is -6.92%; for `Cn1c(CN2CCOCC2)nnc1C1CCCN(C(=O)CCC2CC2)C1` (stereo not drawn) it is 6.72%; for `CN(Cc1ccsc1)C(=O)Nc1ccc(S(=O)(=O)N(C)C)cc1` it is 2.23%.
For `CC1CN(Cc2nnsc2Cl)CCN1c1nccs1` (stereo not drawn), the cytotoxicity at 10 µM is -39.3%.
For `NCCn1nc(C2CCN(C(=O)Cc3ccccc3)C2)c2nccnc21` (stereo not drawn), the cytotoxicity at 10 µM was -15.9%.
For `CC(C)(C)c1ncc(CNc2ccccc2SCCC(N)=O)s1`, the cytotoxicity at 10 µM amounted to 55.4%.
Take `Cc1nc(C2CCCN2C(=O)CN(C)Cc2ccccc2)no1` (stereo not drawn): the cytotoxicity at 10 µM is -0.803%.
Regarding `CCCN(Cc1cnc2ccccc2n1)Cc1ccccc1OC`, the cytotoxicity at 10 µM was -40.1%.
As for `CN(C)CCN1C(=O)CCCC12CCCN(Cc1cccs1)C2` (stereo not drawn), the cytotoxicity at 10 µM stood at 0.199%.
Consider `CSc1nccc(N2CCC3(CCCN(Cc4cccc(C)c4)C3)C2)n1` (stereo not drawn), for which the cytotoxicity at 10 µM is 12.1%.
In the case of `OC[C@@H](O)CN(CCC(F)(F)F)c1ncccn1`, the cytotoxicity at 10 µM was 2.41%.
In the case of `Cc1cnn(C2CCCN(C(=O)Cc3cn4ccccc4n3)C2)c1` (stereo not drawn), the cytotoxicity at 10 µM is -3.15%.
Regarding `CCCN(CCC)C(=O)c1cnn(C)c1C`, the cytotoxicity at 10 µM was -128%.
For `CN(C)Cc1cnc2n1CCN(C(=O)Cc1ccsc1)CC2`, the cytotoxicity at 10 µM was -3.95%.
As for `CN(C)c1nccc(N(C)Cc2nc3ccccc3n2C)n1`, the cytotoxicity at 10 µM stood at 0.482%.
The value for `CC(C)(C)NC(=O)NC(=O)CNC(C)(C)c1ccc2c(c1)OCCO2` was -8.72%.
Consider `Cc1cccc(CN2C[C@@H]3COC[C@]3(COc3cccnc3)C2)n1`, for which the cytotoxicity at 10 µM turned out to be 11.4%.
Consider `CNC(=O)c1cn(C(C)(C)C)c2ncccc12`, for which the cytotoxicity at 10 µM is -7.85%.
For `Cc1nc(COCc2nc3c(o2)CN(C(=O)c2ccc[nH]2)C3)cs1`, the cytotoxicity at 10 µM turned out to be 0.657%.
As to `CC(O)CN1CCc2[nH]nc(C(c3ccccc3)c3ccccc3)c2C1` (stereo not drawn), the cytotoxicity at 10 µM was -0.481%.
With `Cn1ccc(C(=O)N2CCc3[nH]nc(Nc4ccccc4)c3C2)n1`, the cytotoxicity at 10 µM was found to be 5.21%.
For `COc1ccc(OC)c(C(O)CNC(=O)Nc2ccc(F)cc2F)c1` (stereo not drawn), the cytotoxicity at 10 µM is -2.74%.
`CCS(=O)(=O)N1CC(=O)N(CCOc2ccccc2)CC(O)C1` (stereo not drawn): the cytotoxicity at 10 µM is -0.739%.
As for `CC(C)Cn1nc2ccc(S(=O)(=O)N3CCC(C)CC3)cn2c1=O`, the cytotoxicity at 10 µM worked out at 1.67%.
As to `Cc1nc2ncnn2c(C)c1CCC(=O)Nc1cccn(C)c1=O`, the cytotoxicity at 10 µM was -9.59%.
For the compound `CC(=O)c1c(F)cccc1NCC(O)C1CC1` (stereo not drawn), the cytotoxicity at 10 µM was found to be 13.4%.
`COCCn1ccc2ccc(NC(=O)NCc3noc(C)n3)cc21`: the cytotoxicity at 10 µM worked out at 7.36%.
On to `CCc1ccsc1C(=O)NC(C#N)CC` (stereo not drawn), for which the cytotoxicity at 10 µM worked out at 3.15%.
As for `CNC(=O)c1cc2c(nc1NCC(C)C)CCN(c1ncccn1)CC2`, the cytotoxicity at 10 µM is -157%.
Turning to `CCOC1Sc2nnc(C)n2N=C1c1ccc(F)cc1` (stereo not drawn), the cytotoxicity at 10 µM came to 4.48%.
For the compound `CC(=O)Nc1nc(C(=O)NCCOc2ccccc2)cs1`, the cytotoxicity at 10 µM came out at 6.11%.
As for `CC(=O)N1CCC2(C1)c1ccccc1S(=O)(=O)N2C` (stereo not drawn), the cytotoxicity at 10 µM turned out to be 6.57%.
Regarding `COc1cc(N(C)Cc2noc(CC(C)C)n2)ncn1`, the cytotoxicity at 10 µM was -0.71%.
The figure for `O=C(c1cccc(Cl)c1)N1CCCC2(CCCNC2)C1` (stereo not drawn) is -152%.
